pIC50: −log10 of the molar value. Non-standard residues stand in square brackets, D forms with d. Residues, ends and D or L forms follow the SMILES beside them. ξ: configuration not given here. *: point of attachment. X1 = CCCCCCCCCCCCCCCC(=O)OCC(C*)OC(=O)CCCCCCCCCCCCCCC; ξC = NC(CS)C(=O)O
What was measured:
[1] = biological target: Platelet glycoprotein 4 (Mus musculus) (UniProt Q08857); assay: Modulation of CD36 receptor in mouse RAW 264.7 cells assessed as inhibition of R-FSL-1-induced NO production pretreated for 30 mins followed by R-FSL-1 stimulation measured after 1140 min by fluorescence plate reader assay; format: cell-based; conditions: RAW264.7, filed as modulator, time 1170.0 min
Outline: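 RAW 264.7 cells seeded at 1.5 × 10^5 per well in DMEM with pen/strep. After 2 h, medium changed to DMEM with 0.2% BSA containing peptide. Cells stimulated with R-FSL-1 at 300 ng/mL for 19 h. Nitrite in 25 μL supernatant reacted with 0.5 μg 2,3-diaminonaphthalene in 50 mM phosphate pH 7.5, 15 min at room temperature in the dark, stopped with NaOH. Fluorescence read.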

[2] = biological target: Platelet glycoprotein 4 (Mus musculus) (UniProt Q08857); assay: Modulation of CD36 receptor in mouse RAW 264.7 cells assessed as inhibition of R-FSL-1-induced NO production at competitive receptor binding assay IC50 concentration pretreated for 30 mins followed by R-FSL-1 stimulation measured after 19 hrs by fluorescence plate reader assay relative to R-FSL-1; format: cell-based; design: scale not given: the % may be the effect or the level left
[3] = biological target: Platelet glycoprotein 4 (Mus musculus) (UniProt Q08857); assay: Modulation of CD36 receptor in mouse RAW 264.7 cells assessed as inhibition of R-FSL-1-induced TNFalpha production pretreated for 30 mins followed by R-FSL-1 stimulation measured after 4 hrs by ELISA; format: cell-based; conditions: RAW264.7, filed as modulator, time 4.5 hrs
Outline: (§1)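 RAW 264.7 cells seeded at 1.5 × 10^5 per well and weaned overnight in DMEM with 1% pen/strep. Medium then changed to DMEM with 0.2% BSA. Cells pretreated 30 min with peptide at 10^-7 M, with linear [azaTyr4]-GHRP-6 as reference. Stimulated with R-FSL-1 at 300 ng/mL for 4 h at 37 °C. TNF-α or CCL-2 in supernatant measured by ELISA. Inhibition % = (FSL-1 − treated)/(FSL-1 − basal) × 100.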

[4] = biological target: Platelet glycoprotein 4 (Mus musculus) (UniProt Q08857); assay: Modulation of CD36 receptor in mouse RAW 264.7 cells assessed as inhibition of R-FSL-1-induced TNFalpha production at competitive receptor binding assay IC50 concentration pretreated for 30 mins followed by R-FSL-1 stimulation measured after 19 hrs by ELISA relative to R-FSL-1; format: cell-based; design: scale not given: the % may be the effect or the level left; conditions: RAW264.7, time 19.5 hrs
[5] = biological target: Platelet glycoprotein 4 (Mus musculus) (UniProt Q08857); assay: Modulation of CD36 receptor in mouse RAW 264.7 cells assessed as inhibition of R-FSL-1-induced CCL-2 production pretreated for 30 mins followed by R-FSL-1 stimulation measured after 4 hrs by ELISA; format: cell-based; conditions: RAW264.7, filed as modulator, time 4.5 hrs; outline: as §1
[6] = biological target: Platelet glycoprotein 4 (Mus musculus) (UniProt Q08857); assay: Modulation of CD36 receptor in mouse RAW 264.7 cells assessed as inhibition of R-FSL-1-induced CCl-2 production at competitive receptor binding assay IC50 concentration pretreated for 30 mins followed by R-FSL-1 stimulation measured after 19 hrs by ELISA relative to R-FSL-1; format: cell-based; design: scale not given: the % may be the effect or the level left
[7] = biological target: Platelet glycoprotein 4 (Mus musculus) (UniProt Q08857); assay: Modulation of CD36 receptor in mouse BMA3.1A7 cells assessed as inhibition of R-FSL-1-induced IL-1beta production […] measured after 4 hrs by ELISA; format: cell-based; conditions: filed as modulator, time 4.5 hrs
[8] = biological target: Platelet glycoprotein 4 (Mus musculus) (UniProt Q08857); assay: Modulation of CD36 receptor in mouse BMA3.1A7 cells assessed as inhibition of R-FSL-1-induced IL-1beta production at competitive receptor binding assay IC50 concentration pretreated for 30 mins followed by R-FSL-1 stimulation measured after 4 hrs by ELISA relative to R-FSL-1; format: cell-based; design: scale not given: the % may be the effect or the level left; conditions: time 4.5 hrs
Platelet glycoprotein 4 = Platelet glycoprotein 4 (Rattus norvegicus, UniProt Q07969); assay: Displacement of [125I]-Tyr-Bpa-Ala-hexarelin from rat CD36 receptor in heart tissue membrane incubated for 60 mins by competitive receptor binding assay; format: cell membranes
Outline: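 Rat heart membranes (50 μg) incubated in the dark with 250,000 cpm [125I]-Tyr-Bpa-Ala-hexarelin in 50 mM Tris-HCl pH 7.4, 2 mM EGTA, 0.05% bacitracin, with competitor at 0.1–10 μM; hexarelin as reference. Nonspecific binding defined with 50 μM peptide. 60 min at 22 °C, then UV photolysis at 365 nm for 15 min at 4 °C. Pellets resolved on 7.5% SDS-PAGE.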

[9] = RAW264.7, filed as modulator, time 19.5 hrs

Chain of Platelet glycoprotein 4 (Mus musculus) (Q08857 whole entry): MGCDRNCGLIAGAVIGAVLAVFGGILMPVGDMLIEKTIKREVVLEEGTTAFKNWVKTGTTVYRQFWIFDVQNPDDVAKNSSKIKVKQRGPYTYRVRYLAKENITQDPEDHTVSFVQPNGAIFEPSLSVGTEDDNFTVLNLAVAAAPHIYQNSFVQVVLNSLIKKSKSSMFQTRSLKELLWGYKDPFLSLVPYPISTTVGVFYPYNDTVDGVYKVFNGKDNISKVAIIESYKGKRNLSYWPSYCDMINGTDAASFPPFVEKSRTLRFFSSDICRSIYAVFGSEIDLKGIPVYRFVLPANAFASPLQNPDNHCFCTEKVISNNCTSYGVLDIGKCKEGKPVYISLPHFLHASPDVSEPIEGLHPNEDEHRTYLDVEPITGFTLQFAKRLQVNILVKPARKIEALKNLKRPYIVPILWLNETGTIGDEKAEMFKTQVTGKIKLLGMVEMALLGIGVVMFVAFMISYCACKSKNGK
Chain of Platelet glycoprotein 4 (Q07969 whole entry): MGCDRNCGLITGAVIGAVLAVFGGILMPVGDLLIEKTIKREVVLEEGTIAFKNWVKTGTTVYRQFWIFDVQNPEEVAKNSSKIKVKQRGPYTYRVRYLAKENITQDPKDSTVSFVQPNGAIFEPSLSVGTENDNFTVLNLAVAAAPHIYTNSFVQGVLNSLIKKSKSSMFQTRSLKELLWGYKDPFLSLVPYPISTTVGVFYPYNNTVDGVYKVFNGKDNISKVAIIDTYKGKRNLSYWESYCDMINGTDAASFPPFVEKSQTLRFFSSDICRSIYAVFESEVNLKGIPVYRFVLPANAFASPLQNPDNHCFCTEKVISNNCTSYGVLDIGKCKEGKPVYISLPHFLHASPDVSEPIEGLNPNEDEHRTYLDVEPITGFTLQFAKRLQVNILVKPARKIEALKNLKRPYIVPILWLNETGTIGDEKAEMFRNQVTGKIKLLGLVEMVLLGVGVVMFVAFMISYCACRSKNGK

Structure (SMILES) | Activity [1] | Activity ([2]; RAW264.7, time 1170.0 min) | Activity [3] | Activity [4] | Activity [5] | Activity ([6]; RAW264.7, time 19.5 hrs) | Activity [7] | Activity [8] | pIC50 (Platelet glycoprotein 4) | Activity [6, 9] | Activity ([2]; RAW264.7, filed as modulator, time 1170.0 min) | Activity ([8]; filed as modulator)
C[C@H](N)C(=O)NN1C/C=C\CN(CC2CC2)CCCC[C@@H](C(N)=O)NC(=O)[C@@H](Cc2ccccc2)NC(=O)[C@H](Cc2c[nH]c3ccccc23)NC(=O)[C@H](C)NC(=O)[C@@H](Cc2c[nH]c3ccccc23)NC1=O | 2.57 µM | 12% | 4820 pmol | 3% | 903 pmol | 23% | 312 pmol | 9% | 5.04 |  |  | 
C=CCN1CC#CCN(NC(=O)[C@H](C)N)C(=O)N[C@@H](C)C(=O)N[C@@H](Cc2c[nH]c3ccccc23)C(=O)N[C@H](Cc2ccccc2)C(=O)N[C@H](C(N)=O)CCC1 | 2.81 µM | 0% | 4760 pmol | 5% | 1030 pmol | 8% | 381 pmol | 9% | 4.64 |  |  | 
C=CCN1CC#CCN(NC(=O)[C@H](C)N)C(=O)N[C@@H](C)C(=O)N[C@@H](Cc2c[nH]c3ccccc23)C(=O)N[C@H](Cc2ccccc2)C(=O)N[C@H](C(N)=O)CC1 | 2.51 µM | 15% | 4850 pmol | 3% | 954 pmol | 17% | 389 pmol | 6% | 4.99 |  |  | 
C[C@H](N)C(=O)NN1CC#CCN(CC2CC2)CCCC[C@@H](C(N)=O)NC(=O)[C@@H](Cc2ccccc2)NC(=O)[C@H](Cc2c[nH]c3ccccc23)NC(=O)[C@H](C)NC(=O)[C@@H](Cc2c[nH]c3ccccc23)NC1=O | 2.53 µM | 14% | 4620 pmol | 8% | 984 pmol | 21% | 366 pmol | 13% | 5.51 |  |  | 
C=CCN1CC#CCN(N)C(=O)N[C@H](Cc2c[nH]c3ccccc23)C(=O)N[C@@H](C)C(=O)N[C@@H](Cc2c[nH]c3ccccc23)C(=O)N[C@H](Cc2ccccc2)C(=O)N[C@H](C(N)=O)CCCC1 | 2.72 µM | 5% | 4900 pmol | 2% | 1040 pmol | 6% | 388 pmol | 7% | < 4.30 |  |  | 
C=CCN1CC#CCN(NC(=O)[C@H](C)N)C(=O)N[C@@H](C)C(=O)N[C@@H](Cc2c[nH]c3ccccc23)C(=O)N[C@H](Cc2ccccc2)C(=O)N[C@H](C(N)=O)CCCC1 | 2.3 µM |  | 3840 pmol | 27% | 758 pmol | 39% | 291 pmol | 35% |  |  | 25% | 
C=CCN1CC#CCN(NC(=O)[C@H](C)N)S(=O)(=O)N[C@H](Cc2c[nH]c3ccccc23)C(=O)N[C@@H](C)C(=O)N[C@@H](Cc2c[nH]c3ccccc23)C(=O)N[C@H](Cc2ccccc2)C(=O)N[C@H](C(N)=O)CCCC1 | 2.74 µM | 4% | 5120 pmol | -4% | 969 pmol | 15% | 378 pmol | 6% | 4.99 |  |  | 
CCCCCCCCCCCCCCCC(=O)OCC(CSCC(N)C(=O)NCC(=O)N[C@@H](CC(=O)O)C(=O)N1CCC[C@H]1C(=O)N[C@@H](CCCCN)C(=O)N[C@@H](Cc1cnc[nH]1)C(=O)N1CCC[C@H]1C(=O)N[C@@H](CCCCN)C(=O)N[C@@H](CO)C(=O)N[C@@H](Cc1ccccc1)C(=O)O)OC(=O)CCCCCCCCCCCCCCC (some centres not stated) (H-[ξC](X1)GDPKHPKSF-OH) | 2.82 µM |  | 4970 pmol |  | 1100 pmol |  | 410 pmol |  |  |  |  | 
CCCN1CCCC[C@@H](C(N)=O)NC(=O)[C@@H](Cc2ccccc2)NC(=O)[C@H](Cc2c[nH]c3ccccc23)NC(=O)[C@H](C)NC(=O)[C@@H](Cc2c[nH]c3ccccc23)NC(=O)N(NC(=O)[C@H](C)N)CCCC1 | 2.08 µM | 36% | 4110 pmol | 21% | 802 pmol | 34% | 312 pmol | 29% | 5.65 |  |  | 

Continued, values first:

Activity [1] | Activity ([2]; RAW264.7, time 1170.0 min) | Activity [3] | Activity [4] | Activity [5] | Activity ([6]; RAW264.7, time 19.5 hrs) | Activity [7] | Activity [8] | pIC50 (Platelet glycoprotein 4) | Activity [6, 9] | Activity ([2]; RAW264.7, filed as modulator, time 1170.0 min) | Activity ([8]; filed as modulator) | Structure (SMILES)
2.75 µM | 4% | 4460 pmol | 12% | 918 pmol | 13% | 313 pmol | 29% | 5.73 |  |  |  | CCCN1CC#CCN(NC(=O)[C@H](C)N)C(=O)N[C@H](Cc2c[nH]c3ccccc23)C(=O)N[C@@H](C)C(=O)N[C@@H](Cc2c[nH]c3ccccc23)C(=O)N[C@H](Cc2ccccc2)C(=O)N[C@H](C(N)=O)CCCC1
2.35 µM | 23% | 4040 pmol | 22% | 707 pmol |  | 304 pmol | 32% |  | 45% |  |  | C=CCN1CC#CCN(NC(=O)[C@H](C)NC(C)=O)C(=O)N[C@H](Cc2c[nH]c3ccccc23)C(=O)N[C@@H](C)C(=O)N[C@@H](Cc2c[nH]c3ccccc23)C(=O)N[C@H](Cc2ccccc2)C(=O)N[C@H](C(N)=O)CCCC1
2.45 µM | 18% | 4560 pmol | 10% | 785 pmol | 36% | 351 pmol | 18% |  |  |  |  | C=CCN1CC#CCN(NC(C)=O)C(=O)N[C@H](Cc2c[nH]c3ccccc23)C(=O)N[C@@H](C)C(=O)N[C@@H](Cc2c[nH]c3ccccc23)C(=O)N[C@H](Cc2ccccc2)C(=O)N[C@H](C(N)=O)CCCC1
2.52 µM | 15% | 4650 pmol | 8% | 971 pmol | 15% | 411 pmol | 0% | 4.88 |  |  |  | C=CCN1CC#CCN(NC(=O)[C@H](C)N)C(=O)N[C@H](Cc2c[nH]c3ccccc23)C(=O)N[C@@H](C)C(=O)N[C@@H](Cc2c[nH]c3ccccc23)C(=O)N[C@H](Cc2ccccc2)C(=O)N[C@H](C(N)=O)CCC1
2.11 µM | 35% | 3940 pmol | 25% | 672 pmol |  | 253 pmol |  | 7.00 | 50% |  | 46% | C=CCN1CC#CCN(NC(=O)[C@H](C)N)C(=O)N[C@H](Cc2c[nH]c3ccccc23)C(=O)N[C@@H](C)C(=O)N[C@@H](Cc2c[nH]c3ccccc23)C(=O)N[C@H](Cc2ccccc2)C(=O)N[C@H](C(N)=O)CCCC1
2.26 µM | 27% | 4180 pmol | 19% | 857 pmol | 28% | 271 pmol |  | 5.32 |  |  | 41% | C=CCN1CC#CCN(NC(=O)[C@H](C)N)C(=O)N[C@H](Cc2c[nH]c3ccccc23)C(=O)N[C@@H](C)C(=O)N[C@@H](Cc2c[nH]c3ccccc23)C(=O)N[C@H](Cc2ccccc2)C(=O)N[C@H](C(N)=O)CC1

— ChEMBL document CHEMBL5034008, “Diversity-Oriented A3-Macrocyclization for Studying Influences of Ring-Size and Shape of Cyclic Peptides: CD36 Receptor Modulators” (J Med Chem, 2021)
